Results: paper PMC5651361 (Alzheimer's & Dementia : Translational Research & Clinical …, 2016)
Values joined by “and” are separate entries in the source; they are usually repeats but may differ in a detail not shown here. Equal values may be shown once. Read-outs that look alike come from different tables or passages of the source.

Columns and labels:
[1] = tested on: tau; conditions: 2-week treatment, ventral horn spinal motoneurons and hippocampal CA3 mossy fibers, tau × amyloid precursor protein mice; cited from earlier work
[2] = tested on: pSer9-GSK3β; conditions: Tg2576 (APP) AD-transgenic mice; cited from earlier work
[3] = tested on: pSer9-GSK3β; conditions: cortex of CD1 mice; cited from earlier work
[4] = Plasma and brain exposure after 5-month repeated oral; type: in vivo, mouse; conditions: for Brain/plasma AUC(0–24 h) ratio / AUC(0–24 h) / Cmax/Cmin ratio / Cmin / Cmax: 5 months; for 0.002%/0.00067% AUC(0–24 h) ratio: 5 months in diet
Method in brief: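 Male WT mice received the test compound in diet (0.00067% or 0.002%) for 5 months. Blood was taken from the mandibular vein of awake mice into lithium heparin and centrifuged at 1500–2000g for 10 min at 4°C; plasma was stored at −80°C. Pons/cerebellum was dissected. Samples spanned 24 h; analytes were acetonitrile-precipitated and measured by LC-MS/MS.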

[5] = tested on: AT8 (pSer199/202-Thr205) tau; assay: AT8 immunostaining, quantitative image analysis; type: in vivo, mouse; conditions: 6 months, cortex
Method in brief: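 Male THY-Tau22 mice received the test compound in diet (0.0002%, 0.002% or 0.02%) for 6 months from age 2 months. Hemibrains were immersion-postfixed 7 days at 4°C in 4% formaldehyde, and 20 μm serial sagittal cryostat sections were cut. AT8 immunostaining was quantified by virtual-slide scanning image analysis as mean positive cell bodies count. Dunnett tests were run on log-transformed data, n = 9 mice/group.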

[6] = tested on: cystatin F; assay: Hippocampal mRNA expression, quantitative real-time RT-PCR; type: in vivo, mouse; conditions: 6 months in diet, hippocampus, THY-Tau22
[7] = tested on: neurofibrillary tangles; assay: Neurofibrillary tangles, Gallyas silver staining; type: in vivo, mouse; conditions: 6 months
[8] = tested on: Ser9-GSK3β; assay: Western blot of Ser9-GSK3β in hippocampus; type: in vivo, mouse; conditions: 2-week treatment, 0.002% and 0.02% in drinking water, THY-Tau22 mice
[9] = tested on: APPxPS1 transgenic mice; assay: Object recognition test in APPxPS1 transgenic mice; type: in vivo, mouse; conditions: data not shown
[10] = tested on: mice; conditions: object recognition test, acute treatment; cited from earlier work
[11] = tested on: GFAP; assay: Hippocampal mRNA expression, quantitative real-time RT-PCR; type: in vivo, mouse; conditions: 6 months in diet, hippocampus, THY-Tau22
[12] = tested on: histamine H3-receptor (H3R); conditions: compared with ABT-239; cited from earlier work
[13] = tested on: tau protein; type: in vivo, mouse; conditions: for change in tau phosphorylation at Ser199/202-Thr205 (AT8 signal): 6 months in diet, not significant
Method in brief: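 Cortex or hippocampus from THY-Tau22 mice given diet dosing for 6 months was homogenized in RIPA buffer (pH 7.5) with protease inhibitors, 1 μM okadaic acid and 100 mM NaF, then centrifuged at 16,000g for 10 min at 4°C. Protein (5 or 20 μg) was run on 4–12% Bis-Tris gels, transferred to PVDF and blocked in 5% milk. Primary antibodies were applied overnight at 4°C. Values are relative, n = 7–9/group.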

[14] = tested on: rats; conditions: object recognition test, acute treatment; cited from earlier work
[15] = tested on: MIP-1α; assay: Hippocampal mRNA expression, quantitative real-time RT-PCR; type: in vivo, mouse; conditions: 6 months, hippocampus
[16] = tested on: THY-Tau22 mice; assay: Shape and spatial object recognition test; type: in vivo, mouse; conditions: for recognition index, shape episodic memory: Fig. 2A; for recognition index, shape episodic memory / recognition index, spatial episodic memory: means ± SEM; for recognition index, spatial episodic memory: Fig. 2B
Method in brief: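 Individually housed male THY-Tau22 and WT littermates (enriched environment, reverse light/dark cycle) received diet dosing from age 2 months for 4 or 6 months. Object recognition used a 59 × 59 × 30 cm PVC open field (black walls, white floor) with an overhead camera. Washout groups were tested for shape at 10 d and spatial memory at 17 d after cessation. Recognition index is reported as mean ± SEM.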

Structure (SMILES): C[C@@H]1CCCN1CCc1cc2cc(-c3ccc(C#N)cc3)ccc2o1 [ABT-239]
- tau hyperphosphorylation (AT8 site) [1]: decreases tau hyperphosphorylation
- reduction in hippocampal pSer9-GSK3β levels [2]: reversed the reduction
- levels of pSer9-GSK3β (inactive form of GSK3β) [3]: increased the levels

Structure (SMILES): CN1CCCC1CCNS(=O)(=O)c1ccc2c(c1)CN(CC1CCCCC1)CC2 (centres unmarked) [SAR110894]
- Brain/plasma AUC(0–24 h) ratio ([4]; 0.00067% in diet): 3.5
- AUC(0–24 h) ([4]; 0.00067% in diet, brain): 110 ng·h/g
- AUC(0–24 h) ([4]; 0.00067% in diet, plasma): 31 ng·h/mL
- Cmax/Cmin ratio ([4]; 0.00067% in diet, plasma): 1.4
- Cmin ([4]; 0.00067% in diet, plasma): 1.26 ng/mL and 4.83 nM
- Cmax/Cmin ratio ([4]; 0.00067% in diet, pons/cerebellum): 1.5
- Brain/plasma AUC(0–24 h) ratio ([4]; 0.002% in diet): 3.5
- AUC(0–24 h) ([4]; 0.002% in diet, brain): 390 ng·h/g
- AUC(0–24 h) ([4]; 0.002% in diet, plasma): 110 ng·h/mL
- Cmax ([4]; 0.002% in diet, plasma): 24.8 nM
- Cmax/Cmin ratio ([4]; 0.002% in diet, plasma): 2.7
- Cmin ([4]; 0.002% in diet, plasma): 2.44 ng/mL and 9.35 nM
- Cmax ([4]; 0.002% in diet, plasma, male WT mice): 6.48 ng/mL
- Cmax/Cmin ratio ([4]; 0.002% in diet, pons/cerebellum): 2.1
- 0.002%/0.00067% AUC(0–24 h) ratio ([4]; plasma): 3.5
- 0.002%/0.00067% AUC(0–24 h) ratio ([4]; pons/cerebellum): 3.5
- decrease in number of AT8-positive neuronal cell bodies ([5]; 0.002% in diet, THY-Tau22, P = .0010): 47%
- intensity of AT8 immunostaining within neuronal cell bodies and fibers ([5]; 0.002% in diet, data not shown): marked decrease
- decrease in number of AT8-positive neuronal cell bodies ([5]; 0.02% in diet, THY-Tau22, P = .0250): 32%
- expression of cystatin F [6]: no effect
- change in number of NFTs ([7]; 0.002% in diet, cortex, P = .0001): −48%
- change in number of NFTs ([7]; 0.002% in diet, hippocampus, P < .0001): −25%
- change in number of NFTs ([7]; 0.02% in diet, amygdala, P = .0065): −31%
- change in number of NFTs ([7]; 0.02% in diet, cortex, P = .0019): −41%
- change in number of NFTs ([7]; 0.02% in diet, hippocampus, P = .0006): −22%
- level of Ser9-GSK3β (inactive form of GSK3β) [8]: no effect
- memory deficits in APPxPS1 transgenic mice [9]: decreased memory deficits
- memory deficits induced by infusion of Aβ(25–35) [10]: decreased the memory deficits
- expression of GFAP [11]: no effect
- affinity and selectivity for H3R [12]: higher affinity and selectivity than ABT-239
- change in tau phosphorylation at pSer214 ([13]; 0.002% in diet, 6 months, cortex, P = .0052): −35%
- change in tau phosphorylation at pSer422 ([13]; 0.002% in diet, 6 months, cortex, no effect, P = .3019): −20%
- change in tau phosphorylation at pThr181 (AT270 signal) ([13]; 0.002% in diet, 6 months, cortex, no effect, P = .4830): −16%
- change in AD2 signal ([13]; 0.002% in diet, 6 months, cortex, second independent Western blot evaluation, P = .0191, Fig. 4F): −37%
- change in AD2 signal ([13]; 0.002% in diet, 6 months, cortex, trend, P = .2766, Fig. 4B): −57%
- change in total tau (Tau5 signal) ([13]; 0.002% in diet, 6 months, cortex, unchanged, P = .0950): −17%
- change in tau phosphorylation at residues 396/404 (AD2 signal) ([13]; 0.002% in diet, 6 months, hippocampus, THY-Tau22, P = .0291): −37%
- tau hyperphosphorylation (AD2 or AT8) ([13]; 2-week treatment, 0.002% and 0.02% in drinking water, hippocampus, 5- to 6-month-old THY-Tau22 mice): no effect
- change in tau phosphorylation at Ser199/202-Thr205 (AT8 signal) ([13]; cortex, P = .8054, Fig. 4E): −29%
- change in tau phosphorylation at Ser199/202-Thr205 (AT8 signal) ([13]; hippocampus, P = .5560, Fig. 4D): −22%
- tau hyperphosphorylation (AD2 or AT8 epitopes) ([13]; acute administration 3 and 10 mg/kg orally, cingulate cortex, 3-month-old THY-Tau22 mice, data not shown): no effect
- scopolamine-induced memory deficits [14]: prevented the occurrence
- change in expression of MIP-1α ([15]; 0.0002% in diet, THY-Tau22, P = .0087): −35%
- change in expression of MIP-1α ([15]; 0.002% in diet, THY-Tau22, P = .0184): −36%
- deficit in shape episodic memory ([16]; 0.00067% in diet, 4 months, THY-Tau22 mice, confirmatory study, Fig. 2C): no effect
- deficit in spatial episodic memory ([16]; 0.00067% in diet, 4 months, THY-Tau22 mice, confirmatory study, Fig. 2D): reduced the deficit
- recognition index, shape episodic memory ([16]; 0.002% in diet, THY-Tau22 mice, P = .0010): 64 ± 2%
- recognition index, spatial episodic memory ([16]; 0.002% in diet, THY-Tau22 mice, P = .0153): 58 ± 3%
- procognitive effect on shape episodic memory after treatment washout ([16]; 0.002% in diet, after 1 week of washout, Fig. 2C): still persisted
- procognitive effect on spatial episodic memory after treatment washout ([16]; 0.002% in diet, after 2 weeks of washout, Fig. 2D): still persisted
- recognition index, shape episodic memory ([16]; 0.02% in diet, THY-Tau22 mice, P = .0104): 61 ± 3%
- recognition index, spatial episodic memory ([16]; 0.02% in diet, THY-Tau22 mice, P = .0002): 60 ± 2%
- cognitive deficits in THY-Tau22 mice ([16]; administered during 4 or 6 months starting at the age of 2 months): prevented cognitive deficits
